This is an account of results in ChEMBL document CHEMBL1250552, “Quantitative structure-activity relationship studies of threo-methylphenidate analogs” (Bioorg Med Chem, 2010).

The target in one test is Sodium-dependent dopamine transporter (Rattus norvegicus, UniProt P23977). The test can be described thus: Displacement of [3H]WIN 35428 from Sprague-Dawley rat striatal tissue after 2 hrs by liquid scintillation counting. The format is tissue-based, Striatum. The following applies: read-out: IC50. The method, boiled down: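 Male Sprague–Dawley rats anesthetized with CO₂ gas. Crude synaptosomal P₂ fraction made from striatum and homogenized in 25 mM sodium phosphate, pH 7.7, at 0 °C. Rapid filtration through glass microfiber filters, then scintillation counting.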
Sequence of Sodium-dependent dopamine transporter (P23977 whole entry): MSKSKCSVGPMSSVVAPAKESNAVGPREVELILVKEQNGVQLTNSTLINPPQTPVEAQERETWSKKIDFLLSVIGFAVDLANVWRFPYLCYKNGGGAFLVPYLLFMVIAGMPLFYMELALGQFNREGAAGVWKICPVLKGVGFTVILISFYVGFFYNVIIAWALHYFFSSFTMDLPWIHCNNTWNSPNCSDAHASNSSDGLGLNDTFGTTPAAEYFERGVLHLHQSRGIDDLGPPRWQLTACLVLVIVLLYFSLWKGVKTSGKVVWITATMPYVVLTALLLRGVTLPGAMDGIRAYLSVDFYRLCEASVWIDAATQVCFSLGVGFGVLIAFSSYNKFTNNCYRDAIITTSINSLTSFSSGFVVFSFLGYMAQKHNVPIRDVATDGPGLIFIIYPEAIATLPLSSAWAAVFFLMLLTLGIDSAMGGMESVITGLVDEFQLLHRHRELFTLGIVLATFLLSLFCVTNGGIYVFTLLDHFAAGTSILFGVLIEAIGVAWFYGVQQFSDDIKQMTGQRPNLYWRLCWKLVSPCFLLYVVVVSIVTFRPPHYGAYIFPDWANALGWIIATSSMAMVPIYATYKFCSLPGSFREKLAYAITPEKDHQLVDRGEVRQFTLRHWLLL
In the case of `COC(=O)[C@H](c1ccc(Cl)cc1)[C@H]1CCCCN1`, the IC50 came to 20.6 nM. As for `COC(=O)[C@H](c1ccc(C)cc1)[C@H]1CCCCN1`, the IC50 came to 33 nM. The same measure, in the same setting: to `COC(=O)[C@H](c1ccc(Cl)c(Cl)c1)[C@H]1CCCCN1` belongs 5.3 nM; to `COC(=O)[C@H](c1ccc2ccccc2c1)[C@H]1CCCCN1`, 11 nM. As to `COC(=O)[C@H](c1ccccc1Cl)[C@H]1CCCCN1`, the IC50 worked out at 1950 nM.

Take `COC(=O)[C@H](c1ccccc1Br)[C@@]1(C)CCCCN1`: the IC50 was determined as 1870 nM. `COC(=O)[C@H](c1cccc(O)c1)[C@H]1CCCCN1`: the IC50 came to 321 nM.

Consider `COC(=O)[C@H](c1cccc(Cl)c1)[C@H]1CCCCN1`, for which the IC50 was 5.1 nM. With `COC(=O)[C@H](c1ccc(F)cc1)[C@H]1CCCCN1`, the IC50 was determined as 35 nM.

As for `COC(=O)[C@H](c1ccccc1F)[C@H]1CCCCN1`, the IC50 is 1420 nM. As for `COC(=O)[C@H](c1cccc(F)c1)[C@H]1CCCCN1`, the IC50 came to 40.5 nM. The same measure, in the same setting: with `COC(=O)[C@H](c1cccc(N)c1)[C@H]1CCCCN1` the figure was 265 nM; with `COC(=O)[C@H](c1ccc(N)cc1)[C@H]1CCCCN1`, 34.5 nM; with `COC(=O)[C@H](c1cccc(Cl)c1)[C@@]1(C)CCCCN1C`, 160 nM. On the same count and under the same terms, with `COC(=O)[C@H](c1ccc(I)cc1)[C@H]1CCCCN1` the figure was 14 nM; with `COC(=O)[C@H](c1cccc(Br)c1)[C@H]1CCCCN1`, 4.18 nM.

Turning to `COC(=O)[C@H](c1ccc(OCO)c(CO)c1)[C@H]1CCCCN1C`, the IC50 turned out to be 620 nM. For `COC(=O)[C@H](c1ccc([N+](=O)[O-])cc1)[C@H]1CCCCN1`, the IC50 is 494 nM.

Turning to `COC(=O)[C@H](c1ccc(OC)c(OC)c1)[C@H]1CCCCN1`, the IC50 was found to be 810 nM.

Consider `OC[C@H](c1ccccc1)[C@H]1CCCCN1Cc1ccccc1`, for which the IC50 turned out to be 23.7 nM. On to `COC[C@H](c1ccccc1)[C@H]1CCCCN1Cc1ccccc1`, for which the IC50 was 17.8 nM. The same measure, in the same setting: with `COC(=O)[C@H](c1ccccc1)[C@H]1CCCCN1Cc1ccccc1` the figure was 52.9 nM. Still for that read-out and setting: to `COC(=O)[C@H](c1ccc(C(F)(F)F)cc1)[C@H]1CCCCN1` belongs 615 nM. As to `COC(=O)[C@H](c1ccc(Br)cc1)[C@H]1CCCCN1`, the IC50 was found to be 6.9 nM.

In the case of `OC[C@H](c1ccccc1)[C@H]1CCCCN1` (racemic), the IC50 came to 448 nM. The same measure, in the same setting: with `COC[C@H](c1ccccc1)[C@H]1CCCCN1` (racemic) the figure was 97.1 nM; with `OC[C@H](c1ccc(Cl)c(Cl)c1)[C@H]1CCCCN1` (racemic), 4.2 nM. Same read-out and setting: with `CCN1CCCC[C@@H]1[C@H](CO)c1ccccc1` (racemic) the figure was 2340 nM; with `OC[C@H](c1cccc(F)c1)[C@H]1CCCCN1` (racemic), 281 nM; with `COC[C@H](c1ccc(Cl)c(Cl)c1)[C@H]1CCCCN1` (racemic), 1.7 nM.

On to `NC(=O)[C@H](c1ccc(Cl)c(Cl)c1)[C@H]1CCCCN1` (racemic), for which the IC50 is 16.4 nM. On to `CC(=O)OC[C@H](c1ccccc1)[C@H]1CCCCN1` (racemic), for which the IC50 was 690 nM. Consider `NC(=O)[C@H](c1ccccc1)[C@H]1CCCCN1` (racemic), for which the IC50 was 1730 nM. As for `CCc1ccc([C@@H](C(=O)OC)[C@H]2CCCCN2)cc1` (racemic), the IC50 amounted to 737 nM. For the molecule `COC(=O)[C@H](c1cc(Cl)cc(Cl)c1)[C@H]1CCCCN1` (racemic), the IC50 was 65.6 nM.

In the case of `COC(=O)[C@H](c1cc(C)cc(C)c1)[C@H]1CCCCN1` (racemic), the IC50 is 4690 nM. As to `COC(=O)[C@H](c1ccccc1)[C@H]1CCCCN1Cc1ccc([N+](=O)[O-])cc1` (racemic), the IC50 is 113 nM. On to `COC(=O)[C@H](c1ccccc1)[C@H]1CCCCN1Cc1ccc(Cl)cc1` (racemic), for which the IC50 turned out to be 31.2 nM. On the same count and under the same terms, to `C=CCN1CCCC[C@@H]1[C@H](C(=O)OC)c1ccccc1` (racemic) belongs 597 nM; to `COC(=O)[C@H](c1ccccc1)[C@H]1CCCCN1Cc1ccccc1Cl` (racemic), 243 nM. As to `COC(=O)[C@H](c1ccccc1)[C@H]1CCCCN1CCCCCCc1ccccc1` (racemic), the IC50 amounted to 656 nM.

`COC(=O)[C@H](c1ccccc1)[C@H]1CCCCN1CCCCCc1ccccc1` (racemic): the IC50 was found to be 1570 nM.

On to `COC(=O)[C@H](c1ccccc1)[C@H]1CCCCN1CCCCc1ccccc1` (racemic), for which the IC50 stood at 205 nM.

Regarding `COC(=O)[C@H](c1ccccc1)[C@H]1CCCCN1CCc1ccccc1` (racemic), the IC50 amounted to 678 nM. The same measure, in the same setting: to `COC(=O)[C@H](c1ccccc1)[C@H]1CCCCN1Cc1cccc(Cl)c1` (racemic) belongs 106 nM. The same measure, in the same setting: to `COC(=O)[C@H](c1ccccc1)[C@H]1CCCCN1CCCc1ccccc1` (racemic) belongs 267 nM; to `OC[C@H](c1ccccc1)[C@H]1CCCCN1CCc1ccccc1` (racemic), 1430 nM; to `OC[C@H](c1ccccc1)[C@H]1CCCCN1CCCCc1ccccc1` (racemic), 623 nM. As for `C#CCN1CCCC[C@@H]1[C@H](C(=O)OC)c1ccccc1` (racemic), the IC50 is 821 nM.

Regarding `OC[C@H](c1ccccc1)[C@H]1CCCCN1CCCc1ccccc1` (racemic), the IC50 was determined as 194 nM. Still for that read-out and setting: with `COC(=O)[C@H](c1ccccc1)[C@H]1CCCCN1Cc1ccc(N=C=S)cc1` (racemic) the figure was 422 nM; with `COC(=O)[C@H](c1cccc(Cl)c1)[C@H]1CCCCN1Cc1ccccc1` (racemic), 41.2 nM; with `CN(C)C(=O)[C@H](c1ccccc1)[C@H]1CCCCN1Cc1ccccc1` (racemic), 1730 nM. With `NC(=O)[C@H](c1ccccc1)[C@H]1CCCCN1Cc1ccccc1` (racemic), the IC50 was 384 nM. As for `COC(=O)[C@H](c1ccc(Cl)c(Cl)c1)[C@H]1CCCCN1Cc1ccccc1` (racemic), the IC50 amounted to 76.3 nM. Same read-out and setting: to `OC[C@H](c1ccc(Cl)c(Cl)c1)[C@H]1CCCCN1Cc1ccccc1` (racemic) belongs 2.74 nM; to `COC[C@H](c1ccc(Cl)c(Cl)c1)[C@H]1CCCCN1Cc1ccccc1` (racemic), 4.2 nM; to `O=C(OCc1ccccc1)[C@H](c1ccccc1)[C@H]1CCCCN1` (racemic), 1020 nM. On the same count and under the same terms, to `OC[C@H](c1ccccc1)[C@H]1CCCCN1Cc1cccc(Cl)c1` (racemic) belongs 25.8 nM; to `COC(=O)[C@H](c1ccccc1)[C@H]1CCCCN1Cc1ccoc1` (racemic), 459 nM.

In the case of `COC(=O)[C@H](c1ccccc1)[C@H]1CCCCN1Cc1cccs1` (racemic), the IC50 was 224 nM. On to `COC(=O)[C@H](c1ccccc1)[C@H]1CCCCN1Cc1ccsc1` (racemic), for which the IC50 is 143 nM. Turning to `COC(=O)[C@H](c1ccccc1)[C@H]1CCCCN1Cc1ccco1` (racemic), the IC50 was determined as 536 nM. For `COC(=O)[C@H](c1ccccc1)[C@H]1CCCCN1Cc1ccncc1` (racemic), the IC50 is 128 nM. The same measure, in the same setting: to `COC(=O)[C@H](c1ccccc1)[C@H]1CCCCN1Cc1cccnc1` (racemic) belongs 173 nM; to `COC(=O)[C@H](c1ccccc1)[C@H]1CCCCN1Cc1ccccn1` (racemic), 369 nM; to `COC(=O)[C@H](c1ccccc1)[C@H]1CCCCN1Cc1ccc(Cl)s1` (racemic), 392 nM.

With `COC(=O)[C@H](c1ccccc1)[C@H]1CCCCN1Cc1ccc(OC)cc1` (racemic), the IC50 was 79.1 nM.

The test is the same for the next values; noted with them: read-out: pIC50 (converted).
On to `COC(=O)[C@H](c1ccc(O)cc1)[C@H]1CCCCN1C`, for which the IC50 was 1200 nM. Regarding `COC(=O)[C@H](c1ccc(C)cc1)[C@H]1CCCCN1C`, the IC50 is 141 nM.

For the molecule `OC[C@H](c1ccc(Cl)c(Cl)c1)[C@H]1CCCCN1Cc1ccccc1` (racemic), the IC50 was 2.69 nM.
